These results are taken from the EternaBench riboswitch data.

This data set relates to MS2 coat protein. Put plainly: apparent Kd, MS2 coat protein; higher = weaker binding; RNA-MaP array; FMN 200 µM where present. The gist of the method: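 Designs were transcribed by stalled E. coli RNA polymerase on Illumina sequencing-chip clusters. They were titrated with SNAP-549-labelled MS2 coat protein from 0.7 or 1.5 nM, doubling to 3 µM, in 100 mM Tris-HCl pH 7.5, 80 mM KCl, 4 mM MgCl2, BSA, DTT, yeast tRNA and Tween-20, without and then with constant ligand. The apparent Kd is the median of filtered per-cluster fits after normalisation of green signal to red-channel RNA signal and control-cluster median Fmax.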

[1] abbreviates: designed as: ON switch for flavin mononucleotide, no ligand.
[2] abbreviates: ligand present: flavin mononucleotide, designed as: ON switch for flavin mononucleotide.
Setting [3] is: designed as: OFF switch for flavin mononucleotide, no ligand.
Where [4] appears, read: ligand present: flavin mononucleotide, designed as: OFF switch for flavin mononucleotide.

Consider “GGUCGUCAGAUUAACAUGAGGAUCACCCAUGUCUUUUGACAUGAGGAUAUGGAUCCUAAUUGGAUCCAGAAGGCAUGGACGACC”, for which the “apparent Kd” value by setting is: under setting [1], 1170 nM; under setting [2], 104 nM.

With “CCUCCCUGAGGAUAUCCACCCUCAUACAUGAGGAUCACCCAUGUUCAACCCUGGGUUCCCGGAGAAGGCAGAUUUC”, the “apparent Kd” value under setting [3] worked out at 115 nM and the “apparent Kd” value under setting [4] is 134 nM.

As to “UUGCUCGUGUGAGGAUAUGCCGCCGUUUCGGCUGCAGAAGGUACUAUAAUACAUGAGGAUCACCCAUGUCUCUGUUGUUUCGUG”, the “apparent Kd” value runs as follows: under setting [1], 27.6 nM; under setting [2], 27.1 nM.

Consider “CCGAUGCUUAUAAAACAUGAGGAUCACCCAUGUGAGACACAUGAGGAUAUGCAGGUCAAAGACUUGCAGAAGGCAUAGCGUCGG”, for which the “apparent Kd” value turned out to be 644 nM under setting [1] and 61.8 nM under setting [2].

As to “AGGGUAGUAGGAUAUACAUGAGGAUCACCCAUGUUUCCUUUACGUGACUGGUCCUAGUGUAGAAGGGCUAGCAC”, the “apparent Kd” value under setting [3] was 15.8 nM and the “apparent Kd” value under setting [4] came out at 14.8 nM.

As for “AAUUGACACGUAGGAUAUCGCUUUAAUUUAACACGAGAAGGACGUACAUGAGGAUCACCCAUGUUAAAUGGUGUAGAUUAAUUG”, the “apparent Kd” value under setting [3] worked out at 167 nM and the “apparent Kd” value under setting [4] is 382 nM.

On to “GGUUGGCGAGGAUAUACAUGAGGAUCACCCAUGUGGUCCUGUGGCUGGUCUUAACUUUGUAGAAGGCGCGGGUC”, for which the “apparent Kd” value under setting [3] came to 66 nM and the “apparent Kd” value under setting [4] was 82.8 nM.

On to “CUUGUUUAUGUAGGAUAUGCCUGGCGUGCCUUUGCAGAAGGACAUGAGGAUCACCCAUGUAACAUGAGGCUCCACCUUGUCGCC”, for which the “apparent Kd” value came out at 143 nM under setting [3] and 141 nM under setting [4].

For the sequence “UCGCUGCGAGGAUAUACGUGCGCGCGCUCGCGUGCGCGCGUACAUGAGGAUCACCCAUGUAGAAGGCGCGCUGC”, the “apparent Kd” value is 17.1 nM under setting [3] and 18.3 nM under setting [4].

As to “GCCUGCUGGCGAGGAUAUUCUGUGCGGUUCCAGCUCGUGUCUGUUACAUGAGGAUCACCCAUGUGGGAGAAGGUGUCUGUGGCC”, the “apparent Kd” value under setting [3] was found to be 6 nM and the “apparent Kd” value under setting [4] was determined as 5.73 nM.

As to “ACAUGAGGAUCACCCAUGUUAAGCGAGGAUAUUUGACUGCACAUGAGGUUCGCCCAUGUCCUGCCGAAGAAGGUGCGAAUAAUU”, the “apparent Kd” value by setting is: under setting [1], 54.2 nM; under setting [2], 17.6 nM.

Take “UUGAAGUCAUCAGGAUAUAGUAUAAAAGACAUAUAUUUUUUCAAACAUGAGGAUCACCCAUGUCGCUAGAAGGGAUUAUAGAUU”: the “apparent Kd” value amounted to 47.3 nM under setting [3] and 41.3 nM under setting [4].

On to “UGGAUGUGGGUUCCACAUGAGGAUCACCCAUGUACCGAUGAGAGAAGGCACUCUAGUACCUAGAGUGAGGAUAUCUACAUUCAA”, for which the “apparent Kd” value runs as follows: under setting [3], 4.32 nM; under setting [4], 9.75 nM.

With “AUAGGCCUAGGAUAUACAUGAGGAUCACCCAUGUUAAUACUUCAAUCAAGUUAAUAGUGUAGAAGGAGGAAUAA”, the “apparent Kd” value stood at 27.6 nM under setting [3] and 32.4 nM under setting [4].

As to “UAAAAGUCAGGAUAUGCGAAGGCGUCUGAUAGACGAGGCUAGCAGAAGGGACAUGAGGAUCACCCAUGUGAAAU”, the “apparent Kd” value runs as follows: under setting [3], 51.8 nM; under setting [4], 138 nM.

Consider “ACAUGAGGAUCACCCAUGUGUGCAUAGGAUAUUGUGGAUUAGGGAUGUUUUUUUGGAUUUGCCUACAAGAAGGAUGAAAGUGUU”, for which the “apparent Kd” value is 14.3 nM under setting [1] and 12.6 nM under setting [2].

As to “UGGUACAUGGGAGGAUAUCAUGUAGUAACAUGAGGAUCACCCAUGUCGAUGGAGACAUCGGAGAUUGAGAAGGCCCAUGUACCU”, the “apparent Kd” value reads like this: under setting [1], 921 nM; under setting [2], 32.5 nM.

For the sequence “GCAUACAUUCGAGGAUAUCGGUGAACAAAUUAACGAGAAGGCGAUAGAAUGUUUCAUCUUAUGAACAUGAGGAUCACCCAUGUA”, the “apparent Kd” value under setting [1] stood at 39.3 nM and the “apparent Kd” value under setting [2] is 27.9 nM.

In the case of “ACUUAUAGAGGAUAUACAGAAUAUUACAUGAGGAUCACCCAUGUUCUUCAAUGUAUAUUUGUAGAAGGCUAAGGAA”, the “apparent Kd” value was determined as 50.6 nM under setting [3] and 249 nM under setting [4].

As to “CCUAAAAGGAAGGAUAUGCUAGACGAAAGUCUAGCAGAAGGUCCUACAUGAGGAUCACCCAUGUGUCCUAUAGG”, the “apparent Kd” value is, setting by setting: under setting [3], 48.5 nM; under setting [4], 59.4 nM.

Turning to “UGACUAAAUGAAGGAUAUCUAAGCAUAAACCUGAGAGAAGGUCAUUUUUACAUGAGGAUCACCCAUGUUGUGAUUAAUGGGUCA”, the “apparent Kd” value by setting is: under setting [3], 88.7 nM; under setting [4], 137 nM.

“GGUGCGUAUGUGAGGAUAUGCUGGUCCUUGGAUCAGCAGAAGGCACAUGAGGAUCACCCAUGUGGUGUCGUCCC”: the “apparent Kd” value under setting [3] turned out to be 426 nM and the “apparent Kd” value under setting [4] amounted to 21.1 nM.

For “UGAUAGGACAGAGGAUAUGCCGAUAGGAUCUACUAUCGAAGAAUCCUCACAUGAGGAUCACCCAUGUAGAAGGCUGUCCUAUCC”, the “apparent Kd” value under setting [3] came out at 8.68 nM and the “apparent Kd” value under setting [4] is 39.5 nM.

For “AAGAUGCGGGUAGGAUAUGGAGAGAAAGAAAGACCAGAAGGAUUGGUCACACAACAUGAGGAUCACCCAUGUGUGUGUUGCGAA”, the “apparent Kd” value runs as follows: under setting [3], 14.1 nM; under setting [4], 11.9 nM.

On to “GACUGCAGAGGAUAUACAUGAGGAUCACCCAUGUGAGAUGCCUGACAGGUGUUGCUGAGUAGAAGGCUGCACUG”, for which the “apparent Kd” value was 14.1 nM under setting [3] and 21 nM under setting [4].

Consider “CGGGAUUCCUGAGGAUAUGGAGCUGUCUACCUGGGCGACAUGAGGAUCACCCAUGUAGAACGCCUCCAGAAGGCAGCGAGAUUG”, for which the “apparent Kd” value by setting is: under setting [3], 27.3 nM; under setting [4], 23.8 nM.

Turning to “GAUUAACAUGAGGAUCACCCAUGUCGUAUUAUGGGAGGAUAUACGUGGACCGUAGUCCGCGUAGAAGGCCUAAUUG”, the “apparent Kd” value is, setting by setting: under setting [1], 93.8 nM; under setting [2], 28.7 nM.

“AUGACUCGUGUUAGGAUAUCUUCGGCGUGGCUGAUGGAGAAGGGACAUGAGGAUCACCCAUGUAUCCUGGUCGG”: the “apparent Kd” value amounted to 71.3 nM under setting [3] and 123 nM under setting [4].

As for “AGACGCAUGCAGAAGGACGACAUGAGGAUCACCCAUGUGGUCGGUAGGGUCGUAGGAUAUGCAAGGCGUUGCGAGCCAACUGUG”, the “apparent Kd” value came out at 118 nM under setting [3] and 26.9 nM under setting [4].

As to “GAACAUGAGGAUCACCCAUGUUCUCCAGAAGGCCGUACAUUUAAAAGUGGAUGGAUUAGUAUUGCGGAGGAUAUGGAGGUGCAA”, the “apparent Kd” value under setting [1] was determined as 102 nM and the “apparent Kd” value under setting [2] amounted to 61.1 nM.

As to “UGGUACUAGGGAGGAUAUGGGAAGAUACAUGAGGAUCACCCAUGUUUAAGAAUGCCGAGAGGCAACUAGAAGGCCCUAUUACCU”, the “apparent Kd” value was 365 nM under setting [1] and 20.1 nM under setting [2].

Take “GGAUAGGACAGAGGAUAUACCGAUAGGAGAUACUAUCGACUAGUCCUCACAUGAGGAUCACCCAUGUAGAAGGCUGUCCUAUCG”: the “apparent Kd” value reads like this: under setting [3], 23.3 nM; under setting [4], 234 nM.

For “GCACUGGAUGUAGGAUAUCAGGACGAUAAGUCCUGAGAAGGACAUGAGGAUCACCCAUGUAAAACUCCACCAGUGCAUAAUAUA”, the “apparent Kd” value reads like this: under setting [3], 13.1 nM; under setting [4], 17.9 nM.

As for “AAAUAAAGCAGUGUGGUAAGAUCACAUGAGGAUCACCCAUGUAAGGAUAUCUGUCCUAAAAGGACAGAGAAGGUACGUCACUGC”, the “apparent Kd” value worked out at 18.9 nM under setting [3] and 79.6 nM under setting [4].

Regarding “AAAACGUCAGGAUAUACAGAAGAGAUCACAAAAAAAAAAAAACAUGAGGAUCACCCAUGUAGAAGGGACAAAAA”, the “apparent Kd” value under setting [3] stood at 138 nM and the “apparent Kd” value under setting [4] was 188 nM.

For the sequence “GGAUAGGACAGAGGAUAUACGUGCUAGAGUUACUAGCAAAAUUUCCUCACAUGAGGAUCACCCAUGUAGAAGGCUGUCCUAUCG”, the “apparent Kd” value amounted to 15.6 nM under setting [3] and 470 nM under setting [4].
